Source: ChEMBL document CHEMBL4316597, “Design, Synthesis, and Biological Evaluation of Itaconic Acid Derivatives as Potential Anti-Influenza Agents” (J Med Chem, 2019)
The source made the active and inactive calls. The rule behind the calls is not given here.

Assays:
[1] = Selectivity ratio of CC50 for MDCK cells to EC50 for pandemic Influenza A virus A/TW/2235/09 (H1N1) SO4; format: toxicity; conditions: dog, read-out: Ratio CC50/EC50
How it was run: (§1)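 MDCK cells (2 × 10^4/well, E10, 16–24 h) infected at nine-fold TCID50 with compound for 72 h, 37 °C, 5% CO2. Cells were fixed in 4% paraformaldehyde and stained with crystal violet; EC50 is from Reed–Muench. For CC50, cells had compound alone for 72 h, then MTT 3 h, DMSO, A570, Reed–Muench. SI = CC50/EC50; three independent experiments.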

[2] = system: Influenza A virus; experiment: Antiviral activity against Influenza A virus A/TW/3446/02 (H3N2) infected in MDCK cells after 72 hrs by crystal violet-staining based assay; format: functional, organism-based
How it was run: (§2)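 Cells seeded at 2 × 10^4/well in E10 (DMEM, 10% FBS), 16–24 h at 37 °C/5% CO2, washed with DPBS, then infected at nine-fold TCID50 with or without serial compound concentrations. Influenza is run in MDCK and enterovirus/rhinovirus in RD. Incubated 72 h, fixed in 4% paraformaldehyde, stained with 0.1% crystal violet, and read for cell density. EC50 = 50% CPE inhibition by Reed–Muench; mean ± S.D. of at least three runs.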

[3] = system: Influenza A virus; experiment: Inhibition of viral protein synthesis in Influenza A virus (A/WSN/33) infected in MDCK cells assessed as effect on PA protein level at 10 uM measured up to 9 hrs post infection by Western blot analysis; format: functional, organism-based; conditions: A/WSN/1933(H1N1)
How it was run: (§3)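 MDCK cells (5 × 10^5/well) infected with A/WSN/33 at MOI 0.1, washed twice, then held in E0 with or without 10 μM compound. Lysed in Triton X-100/deoxycholate buffer, equal protein separated by SDS-PAGE, and immunoblotted for viral proteins with GAPDH as loading control. Time-course harvests up to 9 h pi.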

[4] = system: Enterovirus A71; experiment: Antiviral activity against Enterovirus A71 TW/2231/1998 infected in human RD cells after 72 hrs by crystal violet-staining based assay; format: functional, organism-based; conditions: Enterovirus A, TW/2231/1998, RD; how it was run: as §2
[5] = Selectivity ratio of CC50 for MDCK cells to EC50 for Influenza A virus A/TW/00482/13; format: toxicity; conditions: dog, read-out: Ratio CC50/EC50
How it was run: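 SI is calculated as CC50 (MDCK, 72 h MTT) divided by EC50 (72 h crystal-violet CPE assay in MDCK).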

[6] = Selectivity ratio of CC50 for human RD cells to EC50 for Enterovirus A71 TW/2231/1998; format: toxicity; conditions: read-out: Ratio CC50/EC50
How it was run: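 RD cells (2 × 10^4/well, DMEM 10% FBS, 16–24 h) infected with enterovirus at nine-fold TCID50 with compound, 72 h, 37 °C, 5% CO2. Cells were fixed in 4% paraformaldehyde, stained with 0.1% crystal violet, and EC50 taken by Reed–Muench. CC50 came from 72 h exposure of uninfected RD cells, MTT 3 h, A570, Reed–Muench. SI = CC50/EC50; three independent experiments.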

[7] = system: Erythrocyte; experiment: Induction of hemagglutination in guinea pig RBC at serial dilution from 50 uM after 1 hr by HAI assay; format: cell-based, Cavia porcellus
How it was run: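 Virus titrated on 0.5% guinea pig RBCs to define 1 HA unit; 4 HA units used. Compound two-fold serially diluted from 50 µM and mixed with virus for 30 min at room temperature, or tested without virus for direct agglutination. 0.5% RBCs then added and agglutination scored after 1 h. DMSO/RBC-only and virus-only controls included.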

[8] = system: Influenza A virus; experiment: Inhibition of viral protein sub-cellular distribution in Influenza A virus (A/WSN/33) infected in MDCK cells assessed as reduction in NS2 protein distribution to cytoplasm at 10 uM measured after 9 hrs post infection by IF-staining based microscopy; format: functional, organism-based; conditions: A/WSN/1933(H1N1)
How it was run: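 MDCK cells grown on coverslips (2 × 10^5/well, 16 h), infected at MOI 0.1 for 1 h, washed, then kept in E0 with test compound (1 or 10 μM) or LMB 10 nM; DMSO 0.05% as mock. Fixed at 9 h pi in 4% paraformaldehyde and immunostained for M1, NP, NS2 or PA (1:50), with Hoechst nuclear stain. Viewed by confocal microscopy at 63×. NP nuclear/cytoplasmic intensity ratio quantified; three independent experiments.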

[9] = system: Influenza A virus; experiment: Inhibition of viral protein synthesis in Influenza A virus (A/WSN/33) infected in MDCK cells assessed as effect on NS1 protein level at 10 uM measured up to 9 hrs post infection by Western blot analysis; format: functional, organism-based; conditions: A/WSN/1933(H1N1); how it was run: as §3
[10] = Cytotoxicity against MDCK cells assessed as cell death after 72 hrs by MTT assay; format: cell-based, Canis lupus familiaris; conditions: dog
How it was run: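 MDCK or RD cells at 2 × 10^4/well in E10, overnight at 37 °C/5% CO2, DPBS wash, then exposed to graded compound concentrations for 72 h. MTT added for 3 h, formazan dissolved in DMSO, absorbance read at 570 nm. CC50 (50% cell death) by Reed–Muench.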

[11] = system: Influenza A virus; experiment: Antiviral activity against Influenza A virus (A/WSN/33) infected in MDCK cells at 10 uM added at 3 hrs to 9 hrs post infection and measured after 9 hrs by plaque assay; format: functional, organism-based; conditions: A/WSN/1933(H1N1)
How it was run: (§4)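 MDCK monolayers exposed to compound (1 or 10 μM) over windows of −3, −1, 0, 3 or 6 to 9 h pi. A/WSN/33 adsorbed at MOI 0.1 from −1 to 0 h, then removed with a PBS wash. Supernatant taken at 9 h pi and titred by plaque assay, normalised to virus-only (100%). Average of three independent experiments.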

[12] = system: Influenza A virus; experiment: Inhibition of viral protein synthesis in Influenza A virus (A/WSN/33) infected in MDCK cells assessed as effect on NP protein level at 10 uM measured up to 9 hrs post infection by Western blot analysis; format: functional, organism-based; conditions: A/WSN/1933(H1N1); how it was run: as §3
[13] = system: Influenza A virus; experiment: Antiviral activity against Influenza A virus (A/WSN/33) infected in MDCK cells at 10 uM added at -1 hrs to 9 hrs post infection and measured after 9 hrs by plaque assay; format: functional, organism-based; conditions: A/WSN/1933(H1N1); how it was run: as §4
[14] = system: Influenza A virus; experiment: Inhibition of viral protein synthesis in Influenza A virus (A/WSN/33) infected in MDCK cells assessed as effect on NS2 protein level at 10 uM measured up to 9 hrs post infection by Western blot analysis; format: functional, organism-based; conditions: A/WSN/1933(H1N1); how it was run: as §3
[15] = system: Influenza A virus; experiment: Antiviral activity against pandemic Influenza A virus A/TW/90206/09 (H1N1) SO4 infected in MDCK cells after 72 hrs by crystal violet-staining based assay; format: functional, organism-based; conditions: A/TW/90206/09 (H1N1) SO4, MDCK; how it was run: as §2
[16] = system: Influenza A virus; experiment: Antiviral activity against Influenza A virus (A/WSN/33) infected in MDCK cells assessed as reduction in virus-induced cytopathic effect after 72 hrs by crystal violet-staining based assay; format: functional, organism-based; conditions: A/WSN/1933(H1N1); how it was run: as §2
[17] = system: Influenza A virus; experiment: Antiviral activity against Influenza A virus (A/WSN/33) infected in MDCK cells assessed as inhibition of virus-induced cytopathic effects at 10 uM after 36 hrs by microscopic analysis; format: functional, organism-based; conditions: A/WSN/1933(H1N1)
How it was run: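 MDCK cells (2 × 10^5/well) grown 16–24 h, infected with A/WSN/33 at MOI 0.5 for 1 h, rinsed twice with DPBS, then kept in serum-free E0 with 10 μM compound at 37 °C. Cell morphology checked by light microscopy at 12 and 36 h pi. Drug-only and virus-only arms included; three repetitions.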

[18] = Selectivity ratio of CC50 for MDCK cells to EC50 for Influenza A virus A/TW/03384/13; format: toxicity; conditions: dog, read-out: Ratio CC50/EC50; how it was run: as §1

## C=C(CC(=O)Nc1ccc(F)cc1F)C(=O)Nc1ccc(F)cc1F
[1]
  selectivity ratio: 36
[2]
  EC50: 4.6 µM
[3]
  inhibition: inactive
[4]
  EC50: 4.5 µM
[5]
  selectivity ratio: 22
[6]
  selectivity ratio: 16
[7]
  Activity: Non-Toxic
[8]
  inhibition: inactive
[9]
  inhibition: inactive
[10]
  CC50 at 72 h: 84.7 µM
[11]
  Activity: Active
[12]
  inhibition: inactive
[13]
  Activity: Active
[14]
  inhibition: inactive
[15]
  EC50: 2.98 µM
[16]
  EC50: 2.84 µM
[17]
  Activity: Active
[18]
  selectivity ratio: 23
